The values that follow come from ChEMBL document CHEMBL1781878, “Novel carbamate cholinesterase inhibitors that release biologically active amines following enzyme inhibition” (Bioorg Med Chem Lett, 2009).

A short description of series [1]: Toxicity in po dosed rat assessed as maximum tolerated dose at which reversible and non-life threatening cholinergic effect observed. The format is organism-based. Particulars: in vivo. The essentials: (§1)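 Rats dosed orally and observed for cholinergic signs (salivation, lacrimation, fasciculations, diarrhea, seizures) and overt behaviour including locomotor stimulation. MTD defined as the dose giving clear, reversible, non-life-threatening cholinergic effects.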

Series [2] has as its system Rattus norvegicus. In words: Inhibition of total brain cholinesterase activity in rat at 10 mg/kg, po measured 30 to 180 mins post dose. The format is functional. The essentials:
(§2)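 Rats received oral saline solutions at the maximum tolerated or highest tested dose; after sacrifice, brain samples processed and total ChE activity determined spectrophotometrically versus control. n = 4 animals per group, mean given.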

In the next series the target is Cholinesterase (Homo sapiens, UniProt P06276). In words: Inhibition of purified human plasma BuChE preincubated for 30 mins before DTNB substrate addition by spectrophotometric assay based Ellman's method. The essentials: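 Enzyme: human BuChE purified from serum. Modified Ellman assay. Inhibitor preincubated with enzyme 30 min at 25 °C in 10 mM Tris pH 8.0, then acetylthiocholine (0.3 mM) added; DTNB 0.33 mM final. At least five inhibitor levels plotted as Dixon plot; IC50 from x-intercept. Triplicates, two or three independent experiments.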
Cholinesterase, sequence (P06276 whole entry): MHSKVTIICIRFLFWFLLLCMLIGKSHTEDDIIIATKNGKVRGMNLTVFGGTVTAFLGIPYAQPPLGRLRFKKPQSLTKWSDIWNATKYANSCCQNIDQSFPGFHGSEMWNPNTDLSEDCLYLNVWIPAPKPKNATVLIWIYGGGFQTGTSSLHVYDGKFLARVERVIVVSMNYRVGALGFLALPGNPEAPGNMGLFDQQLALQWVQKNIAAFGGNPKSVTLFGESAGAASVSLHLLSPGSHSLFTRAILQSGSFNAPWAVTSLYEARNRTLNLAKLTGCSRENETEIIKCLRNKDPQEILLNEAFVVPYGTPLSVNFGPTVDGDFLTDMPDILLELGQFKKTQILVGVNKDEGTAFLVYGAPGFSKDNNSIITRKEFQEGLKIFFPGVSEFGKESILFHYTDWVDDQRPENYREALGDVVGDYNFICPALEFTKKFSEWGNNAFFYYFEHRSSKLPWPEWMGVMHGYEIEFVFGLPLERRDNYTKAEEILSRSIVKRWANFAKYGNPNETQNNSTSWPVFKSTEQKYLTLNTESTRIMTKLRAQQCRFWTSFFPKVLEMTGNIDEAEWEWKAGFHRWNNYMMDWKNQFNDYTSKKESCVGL
(In Ellman's method for cholinesterases, released thiocholine reacts with DTNB.)

The target of series [3] is Acetylcholinesterase (Homo sapiens) (UniProt P22303).
Acetylcholinesterase (Homo sapiens), sequence (P22303 whole entry): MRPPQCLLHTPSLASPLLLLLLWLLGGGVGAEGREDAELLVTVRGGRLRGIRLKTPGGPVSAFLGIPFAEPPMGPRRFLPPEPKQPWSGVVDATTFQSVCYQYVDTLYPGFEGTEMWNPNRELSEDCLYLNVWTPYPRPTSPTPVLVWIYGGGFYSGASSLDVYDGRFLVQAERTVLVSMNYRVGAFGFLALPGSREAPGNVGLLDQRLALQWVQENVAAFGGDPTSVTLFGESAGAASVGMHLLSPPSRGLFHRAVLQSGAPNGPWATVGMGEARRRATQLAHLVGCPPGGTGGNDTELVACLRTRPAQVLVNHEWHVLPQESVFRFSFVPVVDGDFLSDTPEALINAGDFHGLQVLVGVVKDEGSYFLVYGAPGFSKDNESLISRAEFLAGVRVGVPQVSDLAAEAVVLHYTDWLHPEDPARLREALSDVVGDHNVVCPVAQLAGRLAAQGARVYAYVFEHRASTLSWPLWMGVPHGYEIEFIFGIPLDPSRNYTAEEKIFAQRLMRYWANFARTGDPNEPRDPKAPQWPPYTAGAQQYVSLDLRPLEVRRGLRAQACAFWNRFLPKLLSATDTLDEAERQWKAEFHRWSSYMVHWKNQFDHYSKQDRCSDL
For series [4], the system named is Rattus norvegicus. In words: Inhibition of total plasma cholinesterase in rat at 10 mg/kg, po measured 60 mins post dose. The format is functional. Particulars: 1 h. The essentials: (§3)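 Rats given oral saline solutions of compound at the maximum tolerated or highest tested dose; sacrificed 60 min post-dose, blood collected and processed, plasma ChE activity measured spectrophotometrically (Ellman-type). n = 4 rats per group; mean reported.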

Series [5] concerns Rattus norvegicus. In words: Inhibition of total plasma cholinesterase in rat at 5 mg/kg, po measured 30 to 180 mins post dose. The format is functional. The method, boiled down:
(§4)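 Oral dosing in saline to rats; animals sacrificed at 30, 60 and 180 min; plasma and brain processed and ChE activity read spectrophotometrically. Value is mean of the three time points; n = 4 rats per group.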

The test system of series [6] is Rattus norvegicus. In words: Toxicity in rat assessed as induction of diarrhea incidence at 5 mg/kg, po. The format is organism-based. Set-up: dose 5 mg/kg, route oral. The following applies: in vivo. The method, boiled down:
as §1

Series [7] has as its system Rattus norvegicus. In words: Toxicity in rat assessed as induction of severe fasciculation, salivation and lacrimation incidence at 5 mg/kg, po. Details: dose 5 mg/kg, route oral. The following applies: in vivo. The format is organism-based. The method, boiled down: as §1
The test system of series [8] is Rattus norvegicus. In words: Toxicity in rat assessed as induction of seizures incidence at 5 mg/kg, po. Details: dose 5 mg/kg, route oral. The following applies: in vivo. The format is organism-based. The method, boiled down:
as §1

Series [9] has as its system Rattus norvegicus. In words: Inhibition of total brain cholinesterase activity in rat at 5 mg/kg, po measured 30 to 180 mins post dose. The format is functional. The method, boiled down:
as §4

Series [10] concerns Rattus norvegicus. In words: Inhibition of total plasma cholinesterase in rat at >64 mg/kg, po measured 60 mins post dose. The format is functional. The essentials:
as §3

Series [11] relates to Rattus norvegicus. In words: Inhibition of total brain cholinesterase activity in rat at >64 mg/kg, po measured 30 to 180 mins post dose. The format is functional. The essentials:
as §2

The subject of series [12] is Rattus norvegicus. In words: Inhibition of total brain cholinesterase activity in rat at 32 mg/kg, po measured 30 to 180 mins post dose. The format is functional. The essentials: as §2
The species entered for the next series is Homo sapiens. In words: Selectivity index, ratio of IC50 for purified human […] to IC50 for human recombinant AChE. The method, boiled down:
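Modified Ellman assay on recombinant human AChE and human serum-purified BuChE. Enzyme and inhibitor were preincubated 30 min at 25 °C in 10 mM Tris pH 8.0, then ATCh (0.3 mM) was added with DTNB (0.33 mM final). A405 was read for 5 min and initial rates compared to control. IC50s come from Dixon plots (≥5 inhibitor concentrations), triplicate, 2–3 independent runs. Selectivity is the ratio of the two IC50s.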

The test system of series [13] is Rattus norvegicus. In words: Inhibition of total plasma cholinesterase in rat at 32 mg/kg, po measured 60 mins post dose. The format is functional. The following applies: 1 h. The method, boiled down: as §3
The subject of series [14] is Rattus norvegicus. In words: Inhibition of cholinesterase activity in rat assessed as reconstituted enzyme-mediated release of amphetamine in to plasma at 64 mg/kg, po measured 1 hr post dose. The format is functional. The essentials: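 Rats dosed orally with test compound in saline; plasma collected 1 h post-dose and amphetamine content quantified by LC/MS/MS.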

Series [15] has as its system Rattus norvegicus. In words: Toxicity in rat assessed as locomotor stimulation at 100 mg/kg, po. The format is organism-based. Details: dose 100 mg/kg, route oral. The following applies: in vivo. The essentials: as §1
The test system of series [16] is Rattus norvegicus. In words: Memory enhancing effect in rat Scopolamine passive avoidance model assessed as reversal of Scopolamine-induced amnesia by measuring step-through latencies at 12 mg/kg, ip compound administered 30 mins before training and Scopolamine added 40 mins before training. Details: dose 12 mg/kg. The format is functional, organism-based. The method, boiled down:
(§5)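 Passive avoidance in rats: scopolamine hydrobromide 0.2 mg/kg sc 40 min before training; saline or compound ip 30 min before training. Retention test 24 h later, identical to training but without foot-shock or drug; latency to enter dark chamber recorded.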

Series [17] has as its system Rattus norvegicus. In words: Memory enhancing effect in rat Scopolamine passive avoidance model assessed as reversal of Scopolamine-induced amnesia by measuring step-through latencies at 8 mg/kg, ip compound administered 30 mins before training and Scopolamine added 40 mins before training. The format is functional, organism-based. Details: dose 8 mg/kg. The method, boiled down:
as §5

The test system of series [18] is Rattus norvegicus. In words: Inhibition of total plasma cholinesterase in rat at >100 mg/kg, po measured 60 mins post dose. The format is functional. The method, boiled down:
as §3

The test system of series [19] is Rattus norvegicus. In words: Inhibition of total brain cholinesterase activity in rat at >100 mg/kg, po measured 30 to 180 mins post dose. The format is functional. The method, boiled down:
as §2

Molecules are shown by their SMILES. Calls of active or inactive are those of the source.

Take `C[C@H](Cc1ccccc1)N(C)C(=O)Oc1cccc([C@H](C)N(C)C)c1.Cl`: in series [1], the MTD (in general, the largest dose that counted as tolerated) was 10 mg/kg. Moreover, the inhibition in vivo (in general, how much of the control response was suppressed) at 10 mg/kg with Rattus norvegicus [2] worked out at 64%; in the series with Rattus norvegicus [4], 45%. Also, the IC50 (commonly the concentration that inhibits the measured activity by half) on Cholinesterase was 24.4 µM. In series [3], this compound yielded a T1/2 greater than 24 h.
For `CCN(C)C(=O)Oc1cccc([C@H](C)N(C)C)c1` [RIVASTIGMINE], the inhibition in vivo at 5 mg/kg in the series on Rattus norvegicus [5] was 39%; in the series on Rattus norvegicus [9] it was 56%. Besides, the Activity result in the series on Rattus norvegicus [6], with Rattus norvegicus [7] and with Rattus norvegicus [8] was “Toxic” throughout. The compound further gave a T1/2 in series [3] greater than 24 h.
Consider `C[C@@H](c1cccc(OC(=O)N(C)[C@@H](C)Cc2ccccc2)c1)N(C)C.Cl`, for which the T1/2 in [3] was greater than 24 h. The “inhibition (INH)” value in the series on Rattus norvegicus [10] and in the series with Rattus norvegicus [11] was 50% in each case.
For `C[C@H](Cc1ccccc1)NC(=O)Oc1cccc([C@H](C)N(C)C)c1`, the results for the inhibition in vivo at 32 mg/kg in the series with Rattus norvegicus [12] and in the series with Rattus norvegicus [13] were 25% and 26%, respectively. In addition, the Ratio IC50 in the series filed under Homo sapiens is 1. The compound further registered a T1/2 in series [3] of 12 h.
In the case of `C[C@@H](Cc1ccccc1)NC(=O)Oc1cccc([C@H](C)N(C)C)c1.Cl`, the Activity is 17 ng/mL in the series on Rattus norvegicus [14] and “Non-toxic” with Rattus norvegicus [15]. The Ratio IC50 in the series filed under Homo sapiens was 14. The inhibition result in the series with Rattus norvegicus [16] and in the series with Rattus norvegicus [17] was “Active” each time. Moreover, the “inhibition (INH)” value stood at 59% with Rattus norvegicus [18] and 72% in the series on Rattus norvegicus [19]. For the same compound, in [3], the T1/2 was found to be 1.2 h.
